Measured values from ChEMBL document CHEMBL1255404, “Spread of OXA-48-encoding plasmid in Turkey and beyond” (2010).
In brackets after ≈: the same amount, converted by molar mass.

Columns and labels:
Assay type in all cases: functional
[1] = system: Klebsiella pneumoniae; assay: Antimicrobial activity against Klebsiella pneumoniae isolate Kp3A expressing beta-lactamase OXA-48 by Etest method in presence of beta-lactamase inhibitor clavulanic acid
Summary of the method: (§1)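 MICs of β-lactams read from Etest strips. The test organisms are carbapenem-resistant, OXA-48-positive clinical Enterobacteriaceae isolates recovered from Turkey, Lebanon, Egypt, France and Belgium.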

[2] = system: Escherichia coli; assay: Antimicrobial activity against Escherichia coli isolate J53 harboring p3A containing beta-lactamase OXA-48 located within transposon Tn1999 by Etest method in presence of beta-lactamase inhibitor clavulanic acid
Summary of the method: (§2)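 β-Lactam MICs read with Etest strips. Strains are E. coli J53 recipient and J53 transconjugants carrying OXA-48-positive plasmids recovered from clinical enterobacterial isolates.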

[3] = system: Klebsiella pneumoniae; assay: Antimicrobial activity against Klebsiella pneumoniae isolate Kp4A expressing beta-lactamase OXA-48 and CTX-M-15 by Etest method in presence of beta-lactamase inhibitor clavulanic acid; summary of the method: as §1
[4] = system: Klebsiella pneumoniae; assay: Antimicrobial activity against Klebsiella pneumoniae isolate Kp5A expressing beta-lactamase OXA-48 and SHV-5 by Etest method in presence of beta-lactamase inhibitor clavulanic acid; summary of the method: as §1
[5] = system: Klebsiella pneumoniae; assay: Antimicrobial activity against Klebsiella pneumoniae isolate Kp6A expressing beta-lactamase OXA-48 and TEM-150 by Etest method in presence of beta-lactamase inhibitor clavulanic acid; summary of the method: as §1
[6] = system: Escherichia coli; assay: Antimicrobial activity against Escherichia coli isolate J53 harboring p4A containing beta-lactamase OXA-48 located within transposon Tn1999 by Etest method in presence of beta-lactamase inhibitor clavulanic acid; summary of the method: as §2
[7] = system: Klebsiella pneumoniae; assay: Antimicrobial activity against Klebsiella pneumoniae isolate Kp7A expressing beta-lactamase OXA-48 by Etest method in presence of beta-lactamase inhibitor clavulanic acid; summary of the method: as §1
[8] = system: Klebsiella pneumoniae; assay: Antimicrobial activity against Klebsiella pneumoniae isolate KpI-1 expressing beta-lactamase OXA-48 and CTX-M-15 by Etest method in presence of beta-lactamase inhibitor clavulanic acid; summary of the method: as §1
[9] = system: Klebsiella pneumoniae; assay: Antimicrobial activity against Klebsiella pneumoniae isolate KpBIC expressing beta-lactamase OXA-48 by Etest method in presence of beta-lactamase inhibitor clavulanic acid; summary of the method: as §1
[10] = system: Escherichia coli; assay: Antimicrobial activity against Escherichia coli isolate TOP10 harboring pBIC containing beta-lactamase OXA-48 located within transposon Tn1999.2 by Etest method in presence of beta-lactamase inhibitor clavulanic acid
Summary of the method: (§3)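 β-Lactam MICs read with Etest strips. Strains are E. coli TOP10 host and TOP10 transformants made with plasmid DNA extract when conjugation failed. Transformants were selected on LB agar with ticarcillin 50 μg/ml.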

[11] = system: Providencia rettgeri; assay: Antimicrobial activity against Providencia rettgeri isolate expressing beta-lactamase OXA-48 and TEM-101 by Etest method in presence of beta-lactamase inhibitor clavulanic acid; summary of the method: as §1
[12] = system: Escherichia coli; assay: Antimicrobial activity against Escherichia coli isolate TOP10 harboring pPR containing beta-lactamase and TEM-101 by Etest method in presence of beta-lactamase inhibitor clavulanic acid; summary of the method: as §3
[13] = system: Escherichia coli; assay: Antimicrobial activity against Escherichia coli isolate J53 harboring pEnc1 containing beta-lactamase OXA-48 located within transposon Tn1999 by Etest method in presence of beta-lactamase inhibitor clavulanic acid; summary of the method: as §2
[14] = system: Enterobacter cloacae; assay: Antimicrobial activity against Enterobacter cloacae isolate 2 expressing beta-lactamase OXA-48 and SHV-5 by Etest method in presence of beta-lactamase inhibitor clavulanic acid; summary of the method: as §1
[15] = system: Escherichia coli; assay: Antimicrobial activity against Escherichia coli isolate J53 harboring pEnc2 containing beta-lactamase OXA-48 located within transposon Tn1999 by Etest method in presence of beta-lactamase inhibitor clavulanic acid; summary of the method: as §2
[16] = system: Escherichia coli; assay: Antimicrobial activity against Escherichia coli isolate TOP10 by Etest method in presence of beta-lactamase inhibitor clavulanic acid; summary of the method: as §3
[17] = system: Klebsiella pneumoniae; assay: Antimicrobial activity against Klebsiella pneumoniae isolate KpL expressing beta-lactamase OXA-48 by Etest method
[18] = system: Klebsiella pneumoniae; assay: Antimicrobial activity against Klebsiella pneumoniae isolate Kp11978 expressing beta-lactamase OXA-48, SHV-2a and TEM-1 by Etest method
[19] = system: Escherichia coli; assay: Antimicrobial activity against Escherichia coli isolate J53 harboring pBb containing beta-lactamase OXA-48 located within transposon Tn1999.2 by Etest method; summary of the method: as §2
[20] = system: Escherichia coli; assay: Antimicrobial activity against Escherichia coli isolate J53 harboring p3A containing beta-lactamase OXA-48 located within transposon Tn1999 by Etest method; summary of the method: as §2
[21] = system: Klebsiella pneumoniae; assay: Antimicrobial activity against Klebsiella pneumoniae isolate Kp4A expressing beta-lactamase OXA-48 and CTX-M-15 by Etest method
[22] = system: Klebsiella pneumoniae; assay: Antimicrobial activity against Klebsiella pneumoniae isolate Kp6A expressing beta-lactamase OXA-48 and TEM-150 by Etest method
[23] = system: Escherichia coli; assay: Antimicrobial activity against Escherichia coli isolate J53 harboring p4A containing beta-lactamase OXA-48 located within transposon Tn1999 by Etest method; summary of the method: as §2
[24] = system: Escherichia coli; assay: Antimicrobial activity against Escherichia coli isolate J53 harboring p5A containing beta-lactamase OXA-48 located within transposon Tn1999 by Etest method; summary of the method: as §2
[25] = system: Escherichia coli; assay: Antimicrobial activity against Escherichia coli isolate J53 harboring p6A containing beta-lactamase OXA-48 located within transposon Tn1999 by Etest method; summary of the method: as §2
[26] = system: Escherichia coli; assay: Antimicrobial activity against Escherichia coli isolate J53 harboring p7A containing beta-lactamase OXA-48 located within transposon Tn1999 by Etest method; summary of the method: as §2
[27] = system: Escherichia coli; assay: Antimicrobial activity against Escherichia coli isolate J53 harboring pI-1 containing beta-lactamase OXA-48 located within transposon Tn1999.2 by Etest method; summary of the method: as §2
[28] = system: Escherichia coli; assay: Antimicrobial activity against Escherichia coli isolate J53 harboring pI-2 containing beta-lactamase OXA-48 located within transposon Tn1999.2 by Etest method; summary of the method: as §2
[29] = system: Klebsiella pneumoniae; assay: Antimicrobial activity against Klebsiella pneumoniae isolate KpBIC expressing beta-lactamase OXA-48 by Etest method; summary of the method: as §1
[30] = system: Klebsiella pneumoniae; assay: Antimicrobial activity against Klebsiella pneumoniae isolate KpE expressing beta-lactamase OXA-48 and CTX-M-15 by Etest method
[31] = system: Escherichia coli; assay: Antimicrobial activity against Escherichia coli isolate J53 harboring pE containing beta-lactamase OXA-48 located within transposon Tn1999.2 by Etest method; summary of the method: as §2
[32] = system: Escherichia coli; assay: Antimicrobial activity against Escherichia coli isolate J53 harboring pBEL containing beta-lactamase OXA-48 located within transposon Tn1999.2 by Etest method; summary of the method: as §2
[33] = system: Escherichia coli; assay: Antimicrobial activity against Escherichia coli isolate TOP10 harboring pPR containing beta-lactamase and TEM-101 by Etest method; summary of the method: as §3
[34] = system: Escherichia coli; assay: Antimicrobial activity against Escherichia coli isolate J53 harboring pEnc1 containing beta-lactamase OXA-48 located within transposon Tn1999 by Etest method; summary of the method: as §2
[35] = system: Enterobacter cloacae; assay: Antimicrobial activity against Enterobacter cloacae isolate 2 expressing beta-lactamase OXA-48 and SHV-5 by Etest method
[36] = system: Citrobacter freundii; assay: Antimicrobial activity against Citrobacter freundii isolate expressing beta-lactamase OXA-48 by Etest method
[37] = system: Escherichia coli; assay: Antimicrobial activity against Escherichia coli isolate J53 harboring pCF containing beta-lactamase OXA-48 located within transposon Tn1999 by Etest method; summary of the method: as §2
[38] = system: Escherichia coli; assay: Antimicrobial activity against Escherichia coli isolate J53 harboring pEcA containing beta-lactamase OXA-48 located within transposon Tn1999.2 by Etest method; summary of the method: as §2
[39] = system: Escherichia coli; assay: Antimicrobial activity against Escherichia coli isolate TOP10 by Etest method; summary of the method: as §3
[40] = system: Klebsiella pneumoniae; assay: Antimicrobial activity against Klebsiella pneumoniae isolate Kp11978 expressing beta-lactamase OXA-48, SHV-2a and TEM-1 by Etest method in presence of beta-lactamase inhibitor clavulanic acid; summary of the method: as §1

## CC1(C)S[C@@H]2[C@H](NC(=O)[C@H](N)c3ccc(O)cc3)C(=O)N2[C@H]1C(=O)O [AMOXICILLIN]
[1]
  MIC: > 512 µg/mL
[2]
  MIC: > 512 µg/mL
[3]
  MIC: > 512 µg/mL
[4]
  MIC: > 512 µg/mL
[5]
  MIC: > 512 µg/mL
[6]
  MIC: > 512 µg/mL
[7]
  MIC: > 512 µg/mL
[8]
  MIC: > 512 µg/mL
[9]
  MIC: > 512 µg/mL
[10]
  MIC: > 512 µg/mL
[11]
  MIC: > 256 µg/mL
[12]
  MIC: > 256 µg/mL
[13]
  MIC: > 512 µg/mL
[14]
  MIC: > 512 µg/mL
[15]
  MIC: > 512 µg/mL
[16]
  MIC: 4 µg/mL
[17]
  MIC: > 256 µg/mL
[18]
  MIC: > 512 µg/mL
[19]
  MIC: > 512 µg/mL
[20]
  MIC: > 512 µg/mL
[21]
  MIC: > 512 µg/mL
[22]
  MIC: > 512 µg/mL
[23]
  MIC: > 512 µg/mL
[24]
  MIC: > 512 µg/mL
[25]
  MIC: > 512 µg/mL
[26]
  MIC: > 512 µg/mL
[27]
  MIC: > 512 µg/mL
[28]
  MIC: > 512 µg/mL
[29]
  MIC: > 512 µg/mL
[30]
  MIC: > 512 µg/mL
[31]
  MIC: > 512 µg/mL
[32]
  MIC: > 256 µg/mL
[33]
  MIC: > 256 µg/mL
[34]
  MIC: > 512 µg/mL
[35]
  MIC: > 512 µg/mL
[36]
  MIC: > 512 µg/mL
[37]
  MIC: > 512 µg/mL
[38]
  MIC: > 256 µg/mL
[39]
  MIC: 4 µg/mL (≈ 10.9 µM)
[40]
  MIC: > 512 µg/mL

## CC1(C)S[C@@H]2[C@H](NC(=O)[C@H](C(=O)O)c3ccsc3)C(=O)N2[C@H]1C(=O)O [TICARCILLIN]
[1]
  MIC: > 512 µg/mL
[2]
  MIC: > 512 µg/mL
[3]
  MIC: > 512 µg/mL
[4]
  MIC: > 512 µg/mL
[5]
  MIC: > 512 µg/mL
[6]
  MIC: > 512 µg/mL
[7]
  MIC: > 512 µg/mL
[8]
  MIC: > 512 µg/mL
[9]
  MIC: > 512 µg/mL
[10]
  MIC: > 512 µg/mL
[11]
  MIC: > 256 µg/mL
[12]
  MIC: > 256 µg/mL
[13]
  MIC: > 512 µg/mL
[14]
  MIC: > 512 µg/mL
[15]
  MIC: > 512 µg/mL
[16]
  MIC: 4 µg/mL
[17]
  MIC: > 256 µg/mL
[18]
  MIC: > 512 µg/mL
[19]
  MIC: > 512 µg/mL
[20]
  MIC: > 512 µg/mL
[21]
  MIC: > 512 µg/mL
[22]
  MIC: > 512 µg/mL
[23]
  MIC: > 512 µg/mL
[24]
  MIC: > 512 µg/mL
[25]
  MIC: > 512 µg/mL
[26]
  MIC: > 512 µg/mL
[27]
  MIC: > 512 µg/mL
[28]
  MIC: > 512 µg/mL
[29]
  MIC: > 512 µg/mL
[30]
  MIC: > 512 µg/mL
[31]
  MIC: > 512 µg/mL
[32]
  MIC: > 256 µg/mL
[33]
  MIC: > 256 µg/mL
[34]
  MIC: > 512 µg/mL
[35]
  MIC: > 512 µg/mL
[36]
  MIC: > 512 µg/mL
[37]
  MIC: > 512 µg/mL
[38]
  MIC: > 256 µg/mL
[39]
  MIC: 4 µg/mL (≈ 10.4 µM)
[40]
  MIC: > 512 µg/mL
